Measured values pooled from the literature.
Lines come from different studies, so protocols differ.
Target: Ephrin type-A receptor 7 (EPHA7, Homo sapiens, UniProt Q15375)

Cc1cc(NC(=O)c2cccc3cc(-c4cccc5[nH]nc(N)c45)ccc23)ccc1F — activity vs control (enzyme activity; inhibitor; 0.1 µM): 96%
CC/C(=N\NC(=O)NCc1cccc(O)c1)c1ccc(O)c(C)c1O — inhibition (enzyme activity; inhibitor; 0.1 µM): -0.5%
CCN(CC)CCNC(=O)c1c(C)[nH]c(/C=C2\C(=O)Nc3ccc(F)cc32)c1C — inhibition (enzyme activity; inhibitor; 10 µM): 78%
Cc1ccc(NC(=O)c2ccc(C)c(C(F)(F)F)c2)cc1C#Cc1nn(C2CCC(O)CC2)c2ncnc(N)c12 (stereo not drawn) — remaining signal (cell-free assay; 10 µM): 0%
CC(C)(C)c1nc(-c2cccc(NS(=O)(=O)c3c(F)cccc3F)c2F)c(-c2ccnc(N)n2)s1 — remaining activity (enzyme activity; inhibitor; radiometric; 1 µM): 102%
Cc1cnc(NC2CCOCC2)nc1-n1cnc(C(=O)NC(CN)c2cc(F)cc(Cl)c2)c1 (stereo not drawn) — remaining activity (enzyme activity; inhibitor; radiometric; 1 µM): 88%
CNC(=O)c1cc(Oc2ccc(NC(=O)Nc3ccc(Cl)c(C(F)(F)F)c3)cc2)ccn1 — inhibition (enzyme activity; inhibitor; 10 µM): 90%
CCCOc1ccc([C@H]2[C@H](C(=O)O)[C@@H](c3ccc4c(c3)OCO4)CN2CC(=O)Nc2c(CC)cccc2CC)cc1 — remaining binding (cell-free assay; competition with immobilised ligand; 1 µM): 98%
Cc1ccc(Nc2nccc(N(C)c3ccc4c(C)n(C)nc4c3)n2)cc1S(N)(=O)=O — inhibition (enzyme activity; inhibitor; 0.3 µM): 1%
CNC(=O)c1cc2c(Oc3ccc(NC(=O)C4(C(=O)Nc5ccc(F)cc5)CC4)cc3)ccnc2cc1OC — inhibition (enzyme activity; inhibitor; radiometric; 1 µM): 96%
O=C(NCc1ncc(C(F)(F)F)cc1Cl)c1ccc2c(c1)C1(CCS(=O)(=O)CC1)[C@H](C1CC1)N2S(=O)(=O)c1ccc(F)cc1 — remaining binding (cell-free assay; competition with immobilised ligand; 1 µM): 100%
O=C1Nc2ccc(Cl)cc2C1=Cc1cc(Cl)c(O)c(Cl)c1 — remaining signal (cell-free assay; 0.5 µM): 97.5%
CO[C@@H](C)c1c(Nc2ccc([C@@H](N(C)C(=O)C3CCS(=O)(=O)CC3)C(F)(F)F)cc2)cnc2cc(Cl)nn12 — remaining binding (cell-free assay; competition with immobilised ligand; 1 µM): 87%
Cc1ccc(C(=O)Nc2ccc(CN3CCN(C)CC3)c(C(F)(F)F)c2)cc1C#Cc1cnc2cccnn12 — remaining signal (cell-free assay; 23.5 nM): 81%
O=C(Nc1cnn(-c2csc(C(=O)NC3COC3)c2)c1)Nc1c(F)cccc1Cl — remaining activity (enzyme activity; inhibitor; 5 µM): 91.2%
CC(=O)c1c(NS(C)(=O)=O)c2cc(-c3ccc(Cl)cc3)c(-c3ccc(Cl)cc3Cl)nc2n(C)c1=O — remaining binding (cell-free assay; competition with immobilised ligand; 1 µM): 100%
Nc1ncnc2occ(-c3ccc(NC(=O)Nc4cc(C(F)(F)F)ccc4F)cc3)c12 — remaining signal (cell-free assay; 20 µM): 0%
CS(=O)(=O)c1cc(C2(NC(=O)c3cncc4c3cnn4-c3ccc(F)cc3)CC2)ccn1 — remaining binding (cell-free assay; competition with immobilised ligand; 1 µM): 92%
c1ccc(CNc2nc(N3CCOc4ccccc43)nc3c2CCCC3)cc1 — inhibition (target engagement in cells; inhibitor; chemoproteomics; 20 mM): 12%
Cc1c(C(=O)O)cc(-c2ccc(C3CCNCC3)cc2)c2ccc(-c3ccc(C(F)(F)F)cc3)cc12 — remaining binding (cell-free assay; competition with immobilised ligand; 1 µM): 100%
COc1cccc2c(NCc3ccccc3)nc(-n3c(N)nc4ccccc43)nc12 — inhibition (target engagement in cells; inhibitor; chemoproteomics; 20 mM): 2.9%
